What was measured:
CCRF-CEM [1] = assay: Growth inhibition of human CCRF-CEM cells after 48 hrs by sulforhodamine B assay; assay type: functional
Summary of the method: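 Five-dose SRB assay. Cells in RPMI 1640 with 5% FBS and 2 mM L-glutamine were seeded at 5,000–40,000 cells/well, with a TCA-fixed time-zero plate (Tz) taken at 24 h. Compound stocks were in DMSO, serially diluted 10-fold or ½-log to five concentrations, and incubated 48 h at 37 °C. Plates were stained with SRB and read at 515 nm. IC₅₀ was taken where [(Ti−Tz)/(C−Tz)]×100 = 50.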

RXF 393 [2] = assay: Cytotoxicity against human RXF393 cells assessed as cell growth at 0.001 uM after 48 hrs by sulforhodamine B assay; assay type: functional; details: RXF 393, 48 h, read-out: Activity
CCRF-CEM [3] = assay: Cytotoxicity against human CCRF-CEM cells assessed as cell growth at 0.001 uM after 48 hrs by sulforhodamine B assay; assay type: functional; details: read-out: Activity
MCF7 [4] = assay: Cytotoxicity against human MCF7 cells assessed as cell growth at 0.01 uM after 48 hrs by sulforhodamine B assay; assay type: functional; details: MCF7, 48 h, read-out: Activity
HOP-92 = assay: Cytotoxicity against human HOP92 cells assessed as cell growth at 1 uM after 48 hrs by sulforhodamine B assay; assay type: functional; details: HOP-92, 48 h, read-out: Activity
[5] = Cytotoxicity against human […] cells assessed as cell growth at 10 uM after 48 hrs by sulforhodamine B assay; assay type: functional; details: read-out: Activity
RXF 393 [6] = assay: Cytotoxicity against human RXF393 cells assessed as cell growth at 10 uM after 48 hrs by sulforhodamine B assay; assay type: functional; details: RXF 393, 48 h, read-out: Activity
MCF7 [7] = assay: Growth inhibition of human MCF7 cells after 48 hrs by sulforhodamine B assay; assay type: functional; details: MCF7, 48 h
Summary of the method: (§1)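 Cells grown in RPMI 1640 with 5% FBS and 2 mM L-glutamine, seeded at 5,000–40,000 cells/well according to doubling time. After 24 h, time-zero plates are TCA-fixed. Five concentrations (10-fold or ½log dilutions, DMSO stocks) are applied for 48 h at 37 °C, 5% CO₂. Cells are TCA-fixed, SRB-stained and read at 515 nm. IC₅₀ is taken from [(Ti−Tz)/(C−Tz)]×100 = 50.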

[8] = Cytotoxicity against human RPMI8266 cells assessed as cell growth at 1 uM after 48 hrs by sulforhodamine B assay; assay type: functional; details: read-out: Activity
[9] = Growth inhibition of human RPMI8266 cells after 48 hrs by sulforhodamine B assay; assay type: functional; summary of the method: as §1
CCRF-CEM [10] = assay: Cytotoxicity against human CCRF-CEM cells assessed as cell growth at 100 nM after 48 hrs by sulforhodamine B assay; assay type: functional; details: read-out: Activity
RXF 393 [11] = assay: Cytotoxicity against human RXF393 cells assessed as cell growth at 100 nM after 48 hrs by sulforhodamine B assay; assay type: functional; details: RXF 393, 48 h, read-out: Activity
RXF 393 [12] = assay: Cytotoxicity against human RXF393 cells assessed as cell growth at 0.01 uM after 48 hrs by sulforhodamine B assay; assay type: functional; details: RXF 393, 48 h, read-out: Activity
SR = assay: Cytotoxicity against human SR cells assessed as cell growth at 100 nM after 48 hrs by sulforhodamine B assay; assay type: functional; details: read-out: Activity
SK-MEL-28 = assay: Cytotoxicity against human SK-MEL-28 cells assessed as cell growth at 0.001 uM after 48 hrs by sulforhodamine B assay; assay type: functional; details: SK-MEL-28, 48 h, read-out: Activity
MCF7 [13] = assay: Cytotoxicity against human MCF7 cells assessed as cell growth at 10 uM after 48 hrs by sulforhodamine B assay; assay type: functional; details: MCF7, 48 h, read-out: Activity
[14] = target: Insulin-like growth factor 1 receptor (Homo sapiens) (UniProt P08069); assay: Inhibition of IGF1R at 10 uM by HotSpot assay
Insulin-like growth factor 1 receptor (Homo sapiens), sequence (P08069 31-736 limits assumed): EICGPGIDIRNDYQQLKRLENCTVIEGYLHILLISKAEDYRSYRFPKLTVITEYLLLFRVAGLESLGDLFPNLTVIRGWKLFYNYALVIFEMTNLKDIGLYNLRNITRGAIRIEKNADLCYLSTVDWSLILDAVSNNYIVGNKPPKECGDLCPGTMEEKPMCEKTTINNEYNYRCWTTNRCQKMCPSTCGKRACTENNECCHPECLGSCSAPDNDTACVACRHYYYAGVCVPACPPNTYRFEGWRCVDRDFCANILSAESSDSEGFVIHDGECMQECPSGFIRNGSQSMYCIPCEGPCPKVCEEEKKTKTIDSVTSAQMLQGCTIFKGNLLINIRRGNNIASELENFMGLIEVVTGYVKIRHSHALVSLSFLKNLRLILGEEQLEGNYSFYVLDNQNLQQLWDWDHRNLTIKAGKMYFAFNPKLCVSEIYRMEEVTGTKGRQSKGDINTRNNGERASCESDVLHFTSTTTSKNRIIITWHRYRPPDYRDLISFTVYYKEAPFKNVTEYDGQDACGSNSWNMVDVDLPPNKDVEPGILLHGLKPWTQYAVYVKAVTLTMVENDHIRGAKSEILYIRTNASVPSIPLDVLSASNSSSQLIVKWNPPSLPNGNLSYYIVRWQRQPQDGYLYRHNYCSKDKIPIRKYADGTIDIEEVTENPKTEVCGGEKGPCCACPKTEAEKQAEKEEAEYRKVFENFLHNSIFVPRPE
Insulin-like growth factor 1 receptor (Homo sapiens), sequence (P08069 741-1367 limits assumed): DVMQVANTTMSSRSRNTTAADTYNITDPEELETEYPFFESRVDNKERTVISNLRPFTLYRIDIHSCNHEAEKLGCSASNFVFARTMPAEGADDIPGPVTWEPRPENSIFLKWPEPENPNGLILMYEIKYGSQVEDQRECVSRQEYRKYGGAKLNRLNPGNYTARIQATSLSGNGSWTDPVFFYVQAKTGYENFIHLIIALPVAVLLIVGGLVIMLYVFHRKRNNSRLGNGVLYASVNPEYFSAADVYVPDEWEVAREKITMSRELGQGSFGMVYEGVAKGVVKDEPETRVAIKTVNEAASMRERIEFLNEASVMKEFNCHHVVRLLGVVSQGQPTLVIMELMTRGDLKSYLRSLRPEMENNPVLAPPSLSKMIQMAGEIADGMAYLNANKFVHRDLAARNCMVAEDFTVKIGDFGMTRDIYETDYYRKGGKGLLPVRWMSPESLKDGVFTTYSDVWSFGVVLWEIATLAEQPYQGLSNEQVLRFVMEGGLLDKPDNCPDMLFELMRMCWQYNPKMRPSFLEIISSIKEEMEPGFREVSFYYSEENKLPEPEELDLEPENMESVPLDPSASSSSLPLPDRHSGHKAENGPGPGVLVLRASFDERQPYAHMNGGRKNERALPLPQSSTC

[15] = target: Glycogen synthase kinase-3 beta (Homo sapiens) (UniProt P49841); assay: Inhibition of GSK3-beta at 10 uM by HotSpot assay
Glycogen synthase kinase-3 beta (Homo sapiens), sequence (P49841 whole entry, looked up): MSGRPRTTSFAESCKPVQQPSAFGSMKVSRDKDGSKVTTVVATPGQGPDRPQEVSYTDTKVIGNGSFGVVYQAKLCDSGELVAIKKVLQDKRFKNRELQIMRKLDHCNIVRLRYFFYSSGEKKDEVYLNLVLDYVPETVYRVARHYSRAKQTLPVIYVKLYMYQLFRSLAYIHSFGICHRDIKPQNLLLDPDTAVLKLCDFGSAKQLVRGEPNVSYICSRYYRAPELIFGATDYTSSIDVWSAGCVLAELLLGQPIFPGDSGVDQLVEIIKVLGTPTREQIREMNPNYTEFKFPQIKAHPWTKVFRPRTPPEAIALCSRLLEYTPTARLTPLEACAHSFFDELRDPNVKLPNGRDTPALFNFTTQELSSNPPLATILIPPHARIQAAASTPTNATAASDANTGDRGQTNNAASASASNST

[16] = target: Protein kinase C alpha type (Homo sapiens) (UniProt P17252); assay: Inhibition of PKCalpha at 10 uM by HotSpot assay
[17] = target: Focal adhesion kinase 1 (Homo sapiens) (UniProt Q05397); assay: Inhibition of PTK2 at 10 uM by HotSpot assay
[18] = target: Ribosomal protein S6 kinase beta-1 (Homo sapiens) (UniProt P23443); assay: Inhibition of p70S6K1 at 10 uM by HotSpot assay
[19] = target: Aurora kinase A (Homo sapiens) (UniProt O14965); assay: Inhibition of Aurora A at 10 uM by HotSpot assay
[20] = target: Serine/threonine-protein kinase B-raf (Homo sapiens) (UniProt P15056); assay: Inhibition of B-Raf at 10 uM by HotSpot assay
[21] = target: Vascular endothelial growth factor receptor 2 (Homo sapiens) (UniProt P35968); assay: Inhibition of KDR at 10 uM by HotSpot assay
[22] = target: Insulin receptor (Homo sapiens) (UniProt P06213); assay: Inhibition of IR at 10 uM by HotSpot assay
[23] = target: Serine/threonine-protein kinase PLK1 (Homo sapiens) (UniProt P53350); assay: Inhibition of PLK1 at 10 uM by HotSpot assay
[24] = target: Rho-associated protein kinase 1 (Homo sapiens) (UniProt Q13464); assay: Inhibition of ROCK1 at 10 uM by HotSpot assay
[25] = target: Tyrosine-protein kinase JAK3 (Homo sapiens) (UniProt P52333); assay: Inhibition of JAK3 at 10 uM by HotSpot assay
[26] = target: Platelet-derived growth factor receptor beta (Homo sapiens) (UniProt P09619); assay: Inhibition of PDGFRbeta at 10 uM by HotSpot assay
[27] = target: RAF proto-oncogene serine/threonine-protein kinase (Homo sapiens) (UniProt P04049); assay: Inhibition of RAF1 at 10 uM by HotSpot assay
[28] = target: Hepatocyte growth factor receptor (Homo sapiens) (UniProt P08581); assay: Inhibition of c-MET at 10 uM by HotSpot assay
Hepatocyte growth factor receptor (Homo sapiens), sequence (P08581 whole entry): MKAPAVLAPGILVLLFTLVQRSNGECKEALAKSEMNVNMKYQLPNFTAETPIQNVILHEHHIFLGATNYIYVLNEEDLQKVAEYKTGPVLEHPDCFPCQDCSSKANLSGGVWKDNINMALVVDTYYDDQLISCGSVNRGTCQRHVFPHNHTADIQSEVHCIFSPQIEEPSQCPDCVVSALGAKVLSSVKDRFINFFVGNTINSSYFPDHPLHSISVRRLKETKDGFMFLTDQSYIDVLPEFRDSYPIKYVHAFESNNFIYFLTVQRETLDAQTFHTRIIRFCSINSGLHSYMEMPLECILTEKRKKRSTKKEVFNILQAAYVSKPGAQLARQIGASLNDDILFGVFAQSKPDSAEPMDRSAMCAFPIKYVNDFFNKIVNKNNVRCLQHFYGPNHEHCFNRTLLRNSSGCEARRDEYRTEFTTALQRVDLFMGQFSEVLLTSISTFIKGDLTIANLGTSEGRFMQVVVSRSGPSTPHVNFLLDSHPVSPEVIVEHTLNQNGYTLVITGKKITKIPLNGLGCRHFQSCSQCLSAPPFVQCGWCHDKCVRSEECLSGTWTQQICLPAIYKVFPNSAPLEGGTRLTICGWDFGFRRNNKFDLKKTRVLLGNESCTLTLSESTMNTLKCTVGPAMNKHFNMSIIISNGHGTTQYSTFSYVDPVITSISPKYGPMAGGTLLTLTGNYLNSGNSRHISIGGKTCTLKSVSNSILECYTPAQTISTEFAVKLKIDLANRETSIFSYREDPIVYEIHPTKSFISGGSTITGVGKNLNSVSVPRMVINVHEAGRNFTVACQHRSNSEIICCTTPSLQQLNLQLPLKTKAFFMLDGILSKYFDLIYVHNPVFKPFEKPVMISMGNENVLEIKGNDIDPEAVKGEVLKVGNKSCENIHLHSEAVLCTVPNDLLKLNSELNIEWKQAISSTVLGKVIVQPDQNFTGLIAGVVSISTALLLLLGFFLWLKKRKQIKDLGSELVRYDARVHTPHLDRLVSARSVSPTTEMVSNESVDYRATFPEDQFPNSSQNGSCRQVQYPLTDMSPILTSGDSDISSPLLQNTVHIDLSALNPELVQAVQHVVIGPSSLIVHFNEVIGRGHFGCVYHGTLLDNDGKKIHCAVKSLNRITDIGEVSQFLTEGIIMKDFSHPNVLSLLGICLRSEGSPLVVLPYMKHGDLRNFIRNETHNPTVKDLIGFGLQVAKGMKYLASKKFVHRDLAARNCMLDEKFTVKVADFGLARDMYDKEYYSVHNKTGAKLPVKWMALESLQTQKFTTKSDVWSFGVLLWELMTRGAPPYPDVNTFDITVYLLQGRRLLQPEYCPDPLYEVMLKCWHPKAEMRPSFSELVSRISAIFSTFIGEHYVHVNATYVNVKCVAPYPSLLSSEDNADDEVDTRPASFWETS

[29] = target: Tyrosine-protein kinase SYK (Homo sapiens) (UniProt P43405); assay: Inhibition of SYK at 10 uM by HotSpot assay
[30] = target: Inhibitor of nuclear factor kappa-B kinase subunit beta (Homo sapiens) (UniProt O14920); assay: Inhibition of IKK-beta at 10 uM by HotSpot assay
[31] = target: BDNF/NT-3 growth factors receptor (Homo sapiens) (UniProt Q16620); assay: Inhibition of NTRK2 at 10 uM by HotSpot assay
BDNF/NT-3 growth factors receptor (Homo sapiens), sequence (Q16620 32-822 limits assumed): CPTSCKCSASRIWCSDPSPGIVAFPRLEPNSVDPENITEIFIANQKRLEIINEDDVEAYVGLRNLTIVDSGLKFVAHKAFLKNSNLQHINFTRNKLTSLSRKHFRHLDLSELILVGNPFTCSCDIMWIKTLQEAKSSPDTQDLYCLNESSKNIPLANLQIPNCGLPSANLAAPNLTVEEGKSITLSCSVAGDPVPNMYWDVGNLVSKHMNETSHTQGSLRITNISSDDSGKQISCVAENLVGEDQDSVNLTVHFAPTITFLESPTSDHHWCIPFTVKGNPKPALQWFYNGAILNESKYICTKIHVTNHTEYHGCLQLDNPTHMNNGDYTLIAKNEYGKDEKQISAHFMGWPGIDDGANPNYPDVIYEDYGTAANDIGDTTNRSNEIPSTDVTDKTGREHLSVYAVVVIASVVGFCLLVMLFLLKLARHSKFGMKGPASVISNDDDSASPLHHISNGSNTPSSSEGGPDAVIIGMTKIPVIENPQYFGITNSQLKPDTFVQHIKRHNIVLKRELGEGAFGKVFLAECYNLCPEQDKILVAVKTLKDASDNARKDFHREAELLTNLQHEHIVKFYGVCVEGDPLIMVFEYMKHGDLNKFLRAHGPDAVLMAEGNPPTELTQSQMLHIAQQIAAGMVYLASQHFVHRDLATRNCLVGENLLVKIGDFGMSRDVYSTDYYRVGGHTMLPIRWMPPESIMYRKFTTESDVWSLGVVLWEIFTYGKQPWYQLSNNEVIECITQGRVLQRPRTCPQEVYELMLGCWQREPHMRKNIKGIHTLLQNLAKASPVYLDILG

[32] = target: Protein-tyrosine kinase 2-beta (Homo sapiens) (UniProt Q14289); assay: Inhibition of PTK2B at 10 uM by HotSpot assay
[33] = target: RAC-alpha serine/threonine-protein kinase (Homo sapiens) (UniProt P31749); assay: Inhibition of AKT1 at 10 uM by HotSpot assay
[34] = target: Proto-oncogene tyrosine-protein kinase receptor Ret (Homo sapiens) (UniProt P07949); assay: Inhibition of RET at 10 uM by HotSpot assay
Proto-oncogene tyrosine-protein kinase receptor Ret (Homo sapiens), sequence (P07949 whole entry): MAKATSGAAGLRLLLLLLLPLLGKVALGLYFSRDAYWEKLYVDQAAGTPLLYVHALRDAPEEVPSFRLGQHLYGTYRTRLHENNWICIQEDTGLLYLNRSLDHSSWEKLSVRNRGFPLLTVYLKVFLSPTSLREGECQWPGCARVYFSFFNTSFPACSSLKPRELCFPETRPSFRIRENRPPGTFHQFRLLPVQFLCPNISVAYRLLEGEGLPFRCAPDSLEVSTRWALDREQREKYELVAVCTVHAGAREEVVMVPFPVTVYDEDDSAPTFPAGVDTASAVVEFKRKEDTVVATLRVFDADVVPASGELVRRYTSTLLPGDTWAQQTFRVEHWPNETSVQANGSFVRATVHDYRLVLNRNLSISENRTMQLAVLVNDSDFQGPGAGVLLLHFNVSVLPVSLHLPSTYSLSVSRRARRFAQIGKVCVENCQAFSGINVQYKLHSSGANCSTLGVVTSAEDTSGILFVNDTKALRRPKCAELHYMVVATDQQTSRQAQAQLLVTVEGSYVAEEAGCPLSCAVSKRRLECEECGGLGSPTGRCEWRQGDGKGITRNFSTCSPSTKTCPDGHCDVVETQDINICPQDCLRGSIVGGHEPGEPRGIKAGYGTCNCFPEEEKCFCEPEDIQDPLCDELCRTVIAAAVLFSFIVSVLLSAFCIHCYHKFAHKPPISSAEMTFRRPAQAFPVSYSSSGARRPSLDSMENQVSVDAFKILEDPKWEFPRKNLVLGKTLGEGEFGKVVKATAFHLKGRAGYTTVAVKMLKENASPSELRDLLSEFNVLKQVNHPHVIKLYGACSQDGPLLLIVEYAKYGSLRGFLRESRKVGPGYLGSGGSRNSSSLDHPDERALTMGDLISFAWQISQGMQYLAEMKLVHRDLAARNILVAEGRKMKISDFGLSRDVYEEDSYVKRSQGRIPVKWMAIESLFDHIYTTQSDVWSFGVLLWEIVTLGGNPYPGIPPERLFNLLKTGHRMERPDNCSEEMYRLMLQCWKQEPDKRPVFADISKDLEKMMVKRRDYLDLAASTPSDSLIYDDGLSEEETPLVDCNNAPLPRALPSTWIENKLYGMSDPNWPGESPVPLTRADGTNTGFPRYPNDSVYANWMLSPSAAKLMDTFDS

[35] = read-out: LC50 (the source's name)

CC(=O)c1ccccc1-c1ccc(-c2ccnc(NC(=O)Nc3cc(N4CCOCC4)cc(C(F)(F)F)c3)n2)cn1
GI50 (CCRF-CEM [1]): > 100 µM | TGI (CCRF-CEM [1]): > 100 µM | CC50 (CCRF-CEM [1]; [35]): > 100 µM | growth at 0.001 µM (RXF 393 [2]): 101% | growth at 0.001 µM (CCRF-CEM [3]): 98% | growth at 0.01 µM (MCF7 [4]): 101% | growth at 1 µM (HOP-92): -2% | growth at 10 µM [5]: 89% | growth at 10 µM (RXF 393 [6]): -16% | GI50 (MCF7 [7]): > 100 µM | TGI (MCF7 [7]): > 100 µM | CC50 (MCF7 [7]; [35]): > 100 µM | growth at 1 µM [8]: 78% | GI50 [9]: > 100 µM | TGI [9]: > 100 µM | CC50 [9, 35]: > 100 µM | growth at 0.1 µM (CCRF-CEM [10]): 87% | growth at 0.1 µM (RXF 393 [11]): 82% | growth at 0.01 µM (RXF 393 [12]): 108% | growth at 0.1 µM (SR): 74% | growth at 0.001 µM (SK-MEL-28): 100% | growth at 10 µM (MCF7 [13]): 70%

CC(=O)Nc1cccc(-c2ccc(-c3ccnc(NC(=O)Nc4cc(C(F)(F)F)cc(C(F)(F)F)c4)n3)cn2)c1.Cl
inhibition [14]: < 50% | inhibition [15]: < 50% | inhibition [16]: < 50% | inhibition [17]: < 50% | inhibition [18]: < 50% | inhibition [19]: 60% | inhibition [20]: < 50% | inhibition [21]: 50% | inhibition [22]: < 50% | inhibition [23]: < 50% | inhibition [24]: < 50% | inhibition [25]: < 50% | inhibition [26]: < 50% | inhibition [27]: < 50% | inhibition [28]: < 50% | inhibition [29]: < 50% | inhibition [30]: < 50% | inhibition [31]: < 50% | inhibition [32]: < 50% | inhibition [33]: < 50% | inhibition [34]: < 50%

— ChEMBL document CHEMBL1165943, “Design and synthesis of new anticancer pyrimidines with multiple-kinase inhibitory effect” (Bioorg Med Chem, 2010)
